Source: ChEMBL document CHEMBL3124924, “Bifunctional ethyl 2-amino-4-methylthiazole-5-carboxylate derivatives: synthesis and in vitro biological evaluation as antimicrobial and anticancer agents” (2014)
≈ marks a conversion by molar mass, not a printed value. Calls of active or inactive are those of the source. The rule behind the calls is not given here.

Columns and labels:
[1] = tested on: Bacillus spizizenii; assay: Antibacterial activity against Bacillus subtilis ATCC 6633 assessed as growth inhibition at 1 mg/mL after 24 hrs by agar-cup diffusion method; type: functional; details: ATCC 6633, 24 h, read-out: DIZ
In short: (§1)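 Agar-cup diffusion: 1 mL of 6 h broth culture seeded per 100 mL molten sterile agar at 45 °C and poured into plates. 8 mm cups cut, each filled with 0.1 mL of 1 mg/mL test solution. Incubated 37 °C for 24 h, 48 h for C. albicans. DMSO control per organism. Inhibition zone diameter in mm, mean of three measurements.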

[2] = tested on: Aspergillus niger; assay: Antifungal activity against Aspergillus niger assessed as growth inhibition at 1 mg/mL after 24 hrs by agar-cup diffusion method; type: functional, organism-based; in short: as §1
[3] = tested on: Bacillus spizizenii; assay: Antibacterial activity against Bacillus subtilis ATCC 6633 assessed as growth inhibition after 48 hrs by two-fold serial dilution assay; type: functional; details: ATCC 6633, 48 h
In short: (§2)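 Twofold serial broth dilution run on compounds giving inhibition zones of 13 mm or more. Organisms pre-grown in suitable broth at 37 °C, 24 h for bacteria and 48 h for fungi. Dilution series 200, 100, 50, 25, 12.5, 6.25. Each 5 mL tube inoculated with 0.1 mL and incubated 37 °C for 48 h. Tubes scored for presence or absence of growth.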

[4] = tested on: Staphylococcus aureus; assay: Antibacterial activity against Staphylococcus aureus ATCC 6538 assessed as growth inhibition after 48 hrs by two-fold serial dilution assay; type: functional; details: ATCC 6538, 48 h; in short: as §2
[5] = tested on: Escherichia coli; assay: Antibacterial activity against Escherichia coli ATCC 25922 assessed as growth inhibition at 1 mg/mL after 24 hrs by agar-cup diffusion method; type: functional; details: ATCC 25922, 24 h, read-out: DIZ; in short: as §1
[6] = tested on: Pseudomonas aeruginosa; assay: Antibacterial activity against Pseudomonas aeruginosa ATCC 27853 assessed as growth inhibition at 1 mg/mL after 24 hrs by agar-cup diffusion method; type: functional; details: ATCC 27853, 24 h, read-out: DIZ; in short: as §1
[7] = tested on: Escherichia coli; assay: Bactericidal activity against Escherichia coli ATCC 25922 after 18 hrs; type: functional; details: ATCC 25922, 18 h
In short: (§3)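 Continuation of the broth-dilution MIC test. A loopful from each tube without visible growth spread on a quarter of a Mueller-Hinton agar plate and incubated 18 h. Lowest concentration giving no growth on subculture taken as the MBC.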

[8] = tested on: Staphylococcus aureus; assay: Bactericidal activity against Staphylococcus aureus ATCC 6538 after 18 hrs; type: functional; details: ATCC 6538, 18 h; in short: as §3
[9] = tested on: Candida albicans; assay: Fungicidal activity against Candida albicans ATCC 10231 after 18 hrs; type: functional; details: ATCC 10231, 18 h; in short: as §3
[10] = tested on: Bacillus spizizenii; assay: Bactericidal activity against Bacillus subtilis ATCC 6633 after 18 hrs; type: functional; details: ATCC 6633, 18 h; in short: as §3
[11] = tested on: Escherichia coli; assay: Antibacterial activity against Escherichia coli ATCC 25922 assessed as growth inhibition after 48 hrs by two-fold serial dilution assay; type: functional; details: ATCC 25922, 48 h; in short: as §2
[12] = tested on: Staphylococcus aureus; assay: Antibacterial activity against Staphylococcus aureus ATCC 6538 assessed as growth inhibition at 1 mg/mL after 24 hrs by agar-cup diffusion method; type: functional; details: ATCC 6538, 24 h, read-out: DIZ; in short: as §1
[13] = tested on: Candida albicans; assay: Antifungal activity against Candida albicans ATCC 10231 assessed as growth inhibition after 48 hrs by two-fold serial dilution assay; type: functional; details: ATCC 10231, 48 h; in short: as §2
[14] = tested on: Candida albicans; assay: Antifungal activity against Candida albicans ATCC 10231 assessed as growth inhibition at 1 mg/mL after 48 hrs by agar-cup diffusion method; type: functional; details: ATCC 10231, 48 h, read-out: DIZ; in short: as §1

- MIC [3]: 100 µg/mL (≈ 354 µM)
- MIC [4]: 100 µg/mL (≈ 354 µM)
- MIC [11]: 100 µg/mL (≈ 354 µM)
- MIC [13]: 100 µg/mL (≈ 354 µM)
SMILES: CCOC(=O)c1sc(NC(=O)C(F)(F)F)nc1C
- zone of inhibition at 1000 µg/mL [1]: > 13 mm
- growth inhibition (GI) [2]: inactive
- zone of inhibition at 1000 µg/mL [5]: > 13 mm
- zone of inhibition at 1000 µg/mL [6]: > 13 mm
- MBC [7]: 100 µg/mL (≈ 354 µM)
- MBC [8]: 100 µg/mL (≈ 354 µM)
- MFC [9]: 100 µg/mL (≈ 354 µM)
- MBC [10]: 100 µg/mL (≈ 354 µM)
- zone of inhibition at 1000 µg/mL [12]: > 13 mm
- zone of inhibition at 1000 µg/mL [14]: > 13 mm
